Laboratory results published in ChEMBL document CHEMBL1671806, “New imidazolidinedione derivatives as antimalarial agents” (Bioorg Med Chem, 2011).
Converted amounts (≈) assume the structure as drawn. The source made the active and inactive calls. The rule behind the calls is not given here.

Columns and labels:
Plasmodium falciparum [1] = assay: Antimicrobial activity against Plasmodium falciparum D6 by microdilution method; type: functional, organism-based
Plasmodium falciparum [2] = assay: Antimicrobial activity against Plasmodium falciparum W2 by microdilution method; type: functional, organism-based
Plasmodium berghei [3] = assay: Antiplasmodial activity against Plasmodium berghei sporozoites infected in orally dosed mouse administered for three consecutive days one day before infection; type: functional; conditions: po, 24 h, read-out: MED
How it was run: (§1)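 Mice were inoculated with P. berghei sporozoites. For oral dosing, compounds were ground and suspended in hydroxyethylcellulose plus Tween 80; for sc dosing, they were suspended in peanut oil. Doses were given once daily on three consecutive days: the day before, 4 h before, and the day after inoculation. Several dose levels were used, up to 320 mg/kg/day. Cure was scored.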

[4] = Toxicity in Plasmodium berghei sporozoites infected orally dosed mouse administered for three consecutive days one day before infection; type: organism-based; conditions: in vivo, po
How it was run: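 Mice received P. berghei sporozoites. Each compound was ground and suspended in hydroxyethylcellulose plus Tween 80, then given orally at several dose levels up to 320 mg/kg/day. Dosing was once daily for three consecutive days: the day before, 4 h before, and the day after sporozoite inoculation.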

Plasmodium cynomolgi [5] = assay: Antiplasmodial activity against Plasmodium cynomolgi sporozoites infected in Rhesus monkey assessed as delay in detection of parasites in blood at 30 mg/kg/day, im administered for three consecutive days before infection; type: functional; conditions: route intramuscular
Plasmodium cynomolgi [6] = assay: Antiplasmodial activity against Plasmodium cynomolgi sporozoites infected in Rhesus monkey assessed as delay in detection of parasites in blood at 50 mg/kg/day, po administered for three consecutive days before infection; type: functional
Plasmodium cynomolgi [7] = assay: Antiplasmodial activity against Plasmodium cynomolgi sporozoites infected in Rhesus monkey assessed as duration for detection of parasites in blood at 30 mg/kg/day, im administered for three consecutive days before infection (reference value: 8 days); type: functional; conditions: route intramuscular
Plasmodium cynomolgi [8] = assay: Antiplasmodial activity against Plasmodium cynomolgi sporozoites infected in Rhesus monkey assessed as duration for detection of parasites in blood at 50 mg/kg/day, po administered for three consecutive days before infection (reference value: 8 days); type: functional
Plasmodium berghei [9] = assay: Antiplasmodial activity against Plasmodium berghei sporozoites infected in orally dosed mouse assessed as cure from infection 160 mg/kg/day, po administered for three consecutive days before infection measured after at day 31; type: functional, organism-based; how it was run: as §1
Mus musculus = species: Mus musculus; assay: Metabolic stability in mouse liver microsome by LC-MS/MS method; conditions: liver microsomes
Homo sapiens = species: Homo sapiens; assay: Metabolic stability in human liver microsome by LC-MS/MS method; conditions: liver microsomes
Plasmodium falciparum [10] = assay: Antimicrobial activity against Plasmodium falciparum TM91C235 by microdilution method; type: functional, organism-based
Plasmodium cynomolgi [11] = assay: Antiplasmodial activity against Plasmodium cynomolgi sporozoites infected in Rhesus monkey assessed as delay in detection of parasites in blood at 1.78 mg/kg/day, po administered for three consecutive days before infection; type: functional
Plasmodium cynomolgi [12] = assay: Antiplasmodial activity against Plasmodium cynomolgi sporozoites infected in Rhesus monkey assessed as duration for detection of parasites in blood at 1.78 mg/kg/day, po administered for three consecutive days before infection (reference value: 8 days); type: functional
[13] = Plasmodium falciparum, D6, read-out: IC50
[14] = Plasmodium falciparum, W2, read-out: IC50
[15] = Plasmodium falciparum, TM91C235, read-out: IC50

Q: For `CC(C)N/C(=N\C1=NC(=O)C(=O)N1C(C)C)Nc1ccc(Cl)c(Cl)c1`, which IC50 (Plasmodium falciparum [1]; [13]) is on record?
A: > 6 µg/mL

Q: And the IC50 (Plasmodium falciparum [2]; [14])?
A: > 6 µg/mL

Q: What about the minimal effective dose (Plasmodium berghei [3]) of the same compound?
A: 160 mg/kg/day

Q: What about the MTD at 3 days [4] of the same compound?
A: ≥ 160 mg/kg/day

Q: What about the Time (Plasmodium cynomolgi [5]) of the same compound?
A: 54 days

Q: What about the Time (Plasmodium cynomolgi [6]) of the same compound?
A: 3 days

Q: What about the Time (Plasmodium cynomolgi [7]) of the same compound?
A: 62 days

Q: What about the Time (Plasmodium cynomolgi [8]) of the same compound?
A: 11 days

Q: What about the Activity (Plasmodium berghei [9]) of the same compound?
A: Active

Q: What about the half-life (Mus musculus) of the same compound?
A: > 60 min

Q: What about the half-life (Homo sapiens) of the same compound?
A: > 60 min

Q: With `CC(C)N1C(=O)C(=O)N=C1/N=C(\Nc1ccccc1)Nc1ccc(Cl)c(Cl)c1` as the compound, how does the IC50 (Plasmodium falciparum [1]) read?
A: 2.16 µg/mL (≈ 5.16 µM)

Q: What about the IC50 (Plasmodium falciparum [1]; [13]) of the same compound?
A: 2.16 µg/mL (≈ 5.16 µM)

Q: What about the IC50 (Plasmodium falciparum [10]) of the same compound?
A: 2.6 µg/mL (≈ 6.22 µM)

Q: And the IC50 (Plasmodium falciparum [10]; [15])?
A: 2.6 µg/mL (≈ 6.22 µM)

Q: What about the IC50 (Plasmodium falciparum [2]) of the same compound?
A: 0.88 µg/mL (≈ 2.1 µM)

Q: And the IC50 (Plasmodium falciparum [2]; [14])?
A: 0.88 µg/mL (≈ 2.1 µM)

Q: And the minimal effective dose (Plasmodium berghei [3])?
A: > 160 mg/kg/day

Q: What about the MTD at 3 days [4] of the same compound?
A: ≥ 160 mg/kg/day

Q: What about the half-life (Mus musculus) of the same compound?
A: > 60 min

Q: What about the half-life (Homo sapiens) of the same compound?
A: > 60 min

Q: Which IC50 (Plasmodium falciparum [1]; [13]) does the source give for `CN/C(=N\C1=NC(=O)C(=O)N1C(C)C)Nc1ccc(Cl)c(Cl)c1` here?
A: > 5 µg/mL

Q: What about the IC50 (Plasmodium falciparum [10]; [15]) of the same compound?
A: > 5 µg/mL

Q: And the IC50 (Plasmodium falciparum [2]; [14])?
A: > 5 µg/mL

Q: And the minimal effective dose (Plasmodium berghei [3])?
A: > 320 mg/kg/day

Q: What about the MTD at 3 days [4] of the same compound?
A: ≥ 320 mg/kg/day

Q: And the half-life (Mus musculus)?
A: > 60 min

Q: What about the half-life (Homo sapiens) of the same compound?
A: > 60 min

Q: Which IC50 (Plasmodium falciparum [1]) does the source give for `CC(C)N1C(=O)C(=O)N=C1/N=C(\NOC(C)(C)C)Nc1ccc(Cl)c(Cl)c1` here?
A: 2.75 µg/mL (≈ 6.64 µM)

Q: And the IC50 (Plasmodium falciparum [1]; [13])?
A: 2.75 µg/mL (≈ 6.64 µM)

Q: And the IC50 (Plasmodium falciparum [10])?
A: 3.36 µg/mL (≈ 8.11 µM)

Q: What about the IC50 (Plasmodium falciparum [10]; [15]) of the same compound?
A: 3.36 µg/mL (≈ 8.11 µM)

Q: What about the IC50 (Plasmodium falciparum [2]) of the same compound?
A: 1.14 µg/mL (≈ 2.75 µM)

Q: What about the IC50 (Plasmodium falciparum [2]; [14]) of the same compound?
A: 1.14 µg/mL (≈ 2.75 µM)

Q: What about the minimal effective dose (Plasmodium berghei [3]) of the same compound?
A: > 160 mg/kg/day

Q: And the MTD at 3 days [4]?
A: ≥ 160 mg/kg/day

Q: And the half-life (Mus musculus)?
A: > 60 min

Q: What about the half-life (Homo sapiens) of the same compound?
A: > 60 min

Q: With `CCCCCCN/C(=N\C1=NC(=O)C(=O)N1C(C)C)Nc1ccc(Cl)c(Cl)c1` as the compound, how does the IC50 (Plasmodium falciparum [1]) read?
A: 1.35 µg/mL (≈ 3.17 µM)

Q: And the IC50 (Plasmodium falciparum [1]; [13])?
A: 1.35 µg/mL (≈ 3.17 µM)

Q: What about the IC50 (Plasmodium falciparum [10]) of the same compound?
A: 2.8 µg/mL (≈ 6.57 µM)

Q: What about the IC50 (Plasmodium falciparum [10]; [15]) of the same compound?
A: 2.8 µg/mL (≈ 6.57 µM)

Q: And the IC50 (Plasmodium falciparum [2])?
A: 2.62 µg/mL (≈ 6.15 µM)

Q: What about the IC50 (Plasmodium falciparum [2]; [14]) of the same compound?
A: 2.62 µg/mL (≈ 6.15 µM)

Q: And the minimal effective dose (Plasmodium berghei [3])?
A: > 160 mg/kg/day

Q: And the MTD at 3 days [4]?
A: ≥ 160 mg/kg/day

Q: And the half-life (Mus musculus)?
A: 7.84 min

Q: With `COc1cc(NC(C)CCCN)c2ncccc2c1` (configuration not stated) [PRIMAQUINE] as the compound, how does the Time (Plasmodium cynomolgi [11]) read?
A: 5 days

Q: What about the Time (Plasmodium cynomolgi [12]) of the same compound?
A: 13 days

Q: With `CCN(CC)CCN/C(=N\C1=NC(=O)C(=O)N1C(C)C)Nc1ccc(Cl)c(Cl)c1` as the compound, how does the IC50 (Plasmodium falciparum [1]; [13]) read?
A: > 5 µg/mL

Q: And the IC50 (Plasmodium falciparum [10]; [15])?
A: > 5 µg/mL

Q: What about the IC50 (Plasmodium falciparum [2]; [14]) of the same compound?
A: > 5 µg/mL

Q: And the minimal effective dose (Plasmodium berghei [3])?
A: > 160 mg/kg/day

Q: What about the MTD at 3 days [4] of the same compound?
A: ≥ 160 mg/kg/day

Q: And the half-life (Mus musculus)?
A: 17.6 min

Q: And the half-life (Homo sapiens)?
A: 31.5 min

Q: Which IC50 (Plasmodium falciparum [1]; [13]) does the source give for `CC(C)N1C(=O)C(=O)N=C1/N=C(\NCCN1CCCC1)Nc1ccc(Cl)c(Cl)c1` here?
A: > 5 µg/mL

Q: And the IC50 (Plasmodium falciparum [10]; [15])?
A: > 5 µg/mL

Q: And the IC50 (Plasmodium falciparum [2])?
A: 1.32 µg/mL (≈ 3 µM)

Q: And the IC50 (Plasmodium falciparum [2]; [14])?
A: 1.32 µg/mL (≈ 3 µM)

Q: What about the minimal effective dose (Plasmodium berghei [3]) of the same compound?
A: > 160 mg/kg/day

Q: And the MTD at 3 days [4]?
A: ≥ 160 mg/kg/day

Q: What about the half-life (Mus musculus) of the same compound?
A: 53.2 min

Q: And the half-life (Homo sapiens)?
A: > 60 min

Q: Which IC50 (Plasmodium falciparum [1]; [13]) does the source give for `CC(C)N1C(=O)C(=O)N=C1/N=C(\NOCc1ccccc1)Nc1ccc(Cl)c(Cl)c1` here?
A: > 5 µg/mL

Q: And the IC50 (Plasmodium falciparum [10]; [15])?
A: > 5 µg/mL

Q: What about the IC50 (Plasmodium falciparum [2]; [14]) of the same compound?
A: > 5 µg/mL

Q: And the minimal effective dose (Plasmodium berghei [3])?
A: > 160 mg/kg/day

Q: And the MTD at 3 days [4]?
A: ≥ 160 mg/kg/day

Q: And the Time (Plasmodium cynomolgi [5])?
A: 19 days

Q: What about the Time (Plasmodium cynomolgi [7]) of the same compound?
A: 27 days

Q: What about the half-life (Mus musculus) of the same compound?
A: 12.9 min

Q: What about the half-life (Homo sapiens) of the same compound?
A: > 60 min

Q: For `CCN/C(=N\C1=NC(=O)C(=O)N1C(C)C)Nc1ccc(Cl)c(Cl)c1`, which IC50 (Plasmodium falciparum [1]; [13]) is on record?
A: > 5 µg/mL

Q: What about the IC50 (Plasmodium falciparum [10]; [15]) of the same compound?
A: > 5 µg/mL

Q: What about the IC50 (Plasmodium falciparum [2]) of the same compound?
A: 1.67 µg/mL (≈ 4.51 µM)

Q: And the IC50 (Plasmodium falciparum [2]; [14])?
A: 1.67 µg/mL (≈ 4.51 µM)

Q: And the minimal effective dose (Plasmodium berghei [3])?
A: > 160 mg/kg/day

Q: And the MTD at 3 days [4]?
A: ≥ 160 mg/kg/day

Q: What about the half-life (Mus musculus) of the same compound?
A: > 60 min

Q: What about the half-life (Homo sapiens) of the same compound?
A: > 60 min

Q: For `CC(C)N1C(=O)C(=O)N=C1/N=C(\NCC(C)(C)C)Nc1ccc(Cl)c(Cl)c1`, which IC50 (Plasmodium falciparum [1]) is on record?
A: 1.1 µg/mL (≈ 2.67 µM)

Q: And the IC50 (Plasmodium falciparum [1]; [13])?
A: 1.1 µg/mL (≈ 2.67 µM)

Q: And the IC50 (Plasmodium falciparum [10])?
A: 0.95 µg/mL (≈ 2.3 µM)

Q: And the IC50 (Plasmodium falciparum [10]; [15])?
A: 0.95 µg/mL (≈ 2.3 µM)

Q: What about the IC50 (Plasmodium falciparum [2]) of the same compound?
A: 0.37 µg/mL (≈ 0.897 µM)

Q: And the IC50 (Plasmodium falciparum [2]; [14])?
A: 0.37 µg/mL (≈ 0.897 µM)

Q: And the minimal effective dose (Plasmodium berghei [3])?
A: 160 mg/kg/day

Q: And the MTD at 3 days [4]?
A: ≥ 320 mg/kg/day

Q: What about the Activity (Plasmodium berghei [9]) of the same compound?
A: Active

Q: And the half-life (Mus musculus)?
A: > 60 min

Q: And the half-life (Homo sapiens)?
A: > 60 min

Q: Which IC50 (Plasmodium falciparum [1]) does the source give for `C=CCON/C(=N\C1=NC(=O)C(=O)N1C(C)C)Nc1ccc(Cl)c(Cl)c1` here?
A: 8.5 µg/mL (≈ 21.3 µM)

Q: And the IC50 (Plasmodium falciparum [1]; [13])?
A: 8.5 µg/mL (≈ 21.3 µM)

Q: What about the IC50 (Plasmodium falciparum [10]; [15]) of the same compound?
A: > 15 µg/mL

Q: And the IC50 (Plasmodium falciparum [2])?
A: 6.7 µg/mL (≈ 16.8 µM)

Q: And the IC50 (Plasmodium falciparum [2]; [14])?
A: 6.7 µg/mL (≈ 16.8 µM)

Q: What about the minimal effective dose (Plasmodium berghei [3]) of the same compound?
A: 160 mg/kg/day

Q: And the MTD at 3 days [4]?
A: 120 mg/kg/day

Q: What about the Activity (Plasmodium berghei [9]) of the same compound?
A: Active

Q: What about the half-life (Mus musculus) of the same compound?
A: > 60 min

Q: And the half-life (Homo sapiens)?
A: > 60 min
